Laboratory results as given in ChEMBL document CHEMBL1212900, “Falcipain inhibitors: optimization studies of the 2-pyrimidinecarbonitrile lead series” (J Med Chem, 2010).

Tests used:
Plasmodium falciparum = experiment: Antiplasmodial activity against Plasmodium falciparum W2 after 48 hrs; format: functional, organism-based; settings: W2, 48 h
Outline: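 W2 P. falciparum grown in human erythrocytes, 2% hematocrit, RPMI with 10% human serum or 0.5% AlbuMAX II; sorbitol-synchronized. Serial dilutions from DMSO stocks added at ring stage for 48 h, medium and drug renewed at 24 h. Cells fixed in 1% formaldehyde, stained with YOYO-1, parasitemia counted by flow cytometry; IC50 from percent parasitemia versus untreated controls.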

[1] = Inhibition of Plasmodium falciparum falcipain-3 expressed in Escherichia coli
Outline: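 Refolded recombinant enzyme from E. coli, 2 nM, in 100 mM sodium acetate pH 5.5 with 500 μM CHAPS and 10 mM DTT, DMSO up to 1%. H-D-Val-Leu-Arg-AFC at 150 μM final. Reaction started by enzyme addition; fluorescence monitored 1 h at room temperature. IC50 derived from percent activity plotted against inhibitor concentration.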

[2] = Inhibition of Plasmodium falciparum falcipain-2 expressed in Escherichia coli
Outline: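 Recombinant E. coli-expressed, refolded enzyme at 0.25 nM in 100 mM sodium acetate pH 5.5, 500 μM CHAPS, 10 mM DTT, DMSO ≤1%. Substrate H-D-Val-Leu-Arg-AFC at 30 μM final. Inhibitor dilutions mixed with substrate, enzyme added last; fluorescence followed 1 h at room temperature. IC50 from percent activity versus concentration.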

Row | Compound | IC50 (Plasmodium falciparum) [µM] | IC50 [1] [µM] | IC50 [2] [µM]
1 | CC(C)CN(NC(=O)c1ccc(N2CCN(C)CC2)cc1)c1nc(C#N)ncc1Br | 0.033 | 0.032 | < 0.0002
2 | CN1CCN(Cc2ccc(C(=O)NN(Cc3ccccc3)c3nc(C#N)ncc3Br)cc2)CC1 | 2.37 | 0.335 | 0.005
3 | CC(C)CN(NC(=O)c1cnc2ccccc2c1)c1nc(C#N)ncc1Cl |  | 0.126 | 0.001
4 | CC(C)CN(NC(=O)c1ccc(-c2ccccc2)o1)c1nc(C#N)ncc1Br |  | 0.039 | 0.001
5 | CC(C)CN(NC(=O)c1ccc2nccnc2c1)c1nc(C#N)ncc1Br |  | 1.44 | 0.066
6 | CC(C)CN(NC(=O)c1ccc(C(=O)c2ccccc2)cc1)c1nc(C#N)ncc1Br |  | 0.115 | 0.003
7 | CC(C)CN(NC(=O)c1ccc(-c2ccccc2)s1)c1nc(C#N)ncc1Br |  | 0.549 | 0.006
8 | CC(C)CN(NC(=O)c1cc(-c2ccccc2)ncn1)c1nc(C#N)ncc1Cl |  | 0.03 | 0.001
9 | CC(C)CN(NC(=O)c1ccc(Cc2ccccc2)cc1)c1nc(C#N)ncc1Cl |  | 0.962 | 0.018
10 | CC(C)CN(NC(=O)C1(c2ccc(Cl)cc2)CCC1)c1nc(C#N)ncc1Br |  | 0.216 | 0.012
11 | CC(C)CN(NC(=O)c1csc(-c2ccccc2)n1)c1nc(C#N)ncc1Cl |  | 0.054 | 0.0015
12 | CC(C)CN(NC(=O)c1cccc2c1-c1ccccc1C2=O)c1nc(C#N)ncc1Br |  | 0.067 | 0.002
13 | CC(C)CN(NC(=O)c1cc2ccccc2cn1)c1nc(C#N)ncc1Cl |  | 0.333 | 0.007
14 | CC(C)CN(NC(=O)c1ccc(-c2ccccc2)nc1)c1nc(C#N)ncc1Br |  | 0.104 | 0.003
15 | CC(C)CN(NC(=O)c1ccccc1Oc1ccccc1)c1nc(C#N)ncc1Br |  | 0.066 | 0.005
16 | CC(C)CN(NC(=O)c1ccc(-n2ccnc2)cc1)c1nc(C#N)ncc1Br |  | 0.239 | 0.009
17 | COc1cccc2cc(C(=O)NN(CC(C)C)c3nc(C#N)ncc3Br)oc12 |  | 0.399 | 0.046
18 | CC(C)CN(NC(=O)c1cncc(-c2ccccc2)c1)c1nc(C#N)ncc1Br |  | 0.004 | < 0.0005
19 | Cc1nn(-c2ccccc2)nc1C(=O)NN(CC(C)C)c1nc(C#N)ncc1Br |  | 1.1 | 0.676
20 | CC(C)CN(NC(=O)c1ccnc2ccccc12)c1nc(C#N)ncc1Cl |  | 0.044 | 0.001
21 | Cc1nc(-c2ccc(C(F)(F)F)cc2)sc1C(=O)NN(CC(C)C)c1nc(C#N)ncc1Cl |  | 1.54 | 0.012
22 | CC(C)CN(NC(=O)c1cccc2c1C(=O)c1ccccc1-2)c1nc(C#N)ncc1Br |  | 0.831 | 0.025
23 | CC(C)CN(NC(=O)c1ccc2ccccc2c1)c1nc(C#N)ncc1Br |  | 0.645 | 0.065
24 | CC(C)CN(NC(=O)c1c[nH]c(-c2ccccc2)n1)c1nc(C#N)ncc1Br |  | 0.146 | 0.004

Row | Compound | IC50 (Plasmodium falciparum) [µM] | IC50 [1] [µM] | IC50 [2] [µM]
25 | CC(C)CN(NC(=O)C1(c2ccccc2)CCCC1)c1nc(C#N)ncc1Br |  | 0.137 | 0.011
26 | CC(C)CN(NC(=O)OC(C)(C)C)c1nc(Cl)ncc1[N+](=O)[O-] |  | > 25 | > 25
27 | Cc1c(C(=O)NN(CC(C)C)c2nc(C#N)ncc2Br)noc1-c1ccccc1 |  | 0.071 | 0.02
28 | CC(C)CN(NC(=O)c1cc(-c2ccccc2)no1)c1nc(C#N)ncc1Br |  | 0.359 | 0.01
29 | CC(C)CN(NC(=O)c1nccc2ccccc12)c1nc(C#N)ncc1Cl |  | 0.197 | 0.007
30 | CC(C)CN(NC(=O)c1cc(-c2ccccc2)cs1)c1nc(C#N)ncc1Br |  | 0.374 | 0.003
31 | CC(C)CN(NC(=O)c1cc(-c2cccs2)on1)c1nc(C#N)ncc1Br |  | 0.218 | 0.004
32 | CC(C)CN(NC(=O)c1ccc2[nH]cnc2c1)c1nc(C#N)ncc1Cl |  | 0.093 | 0.0005
33 | CC(C)CN(NC(=O)c1cc(-c2cccs2)[nH]n1)c1nc(C#N)ncc1Cl |  | 0.451 | 0.005
34 | Cc1ccc2[nH]c(C(=O)NN(CC(C)C)c3nc(C#N)ncc3Br)cc2c1 |  | 1.53 | 0.033
35 | CC(C)CN(NC(=O)c1ccc(-n2cncn2)cc1)c1nc(C#N)ncc1Br |  | 0.052 | 0.003
36 | CC(C)CN(NC(=O)c1cccc(-c2cncnc2)c1)c1nc(C#N)ncc1Br |  | 0.012 | < 0.0005
37 | CC(C)CN(NC(=O)c1cnc(-c2ccc3c(c2)CCO3)s1)c1nc(C#N)ncc1Cl |  | 0.198 | 0.002
38 | Cc1c(C(=O)NN(CC(C)C)c2nc(C#N)ncc2Br)n(C)c2ccccc12 |  | 0.311 | 0.004
39 | CC(C)CN(NC(=O)c1cncc(-c2ccccc2)c1)c1nc(C#N)ncc1Cl |  | 0.026 | 0.0008
40 | CC(C)CN(NC(=O)c1csc(-c2ccccc2)n1)c1nc(C#N)ncc1Br |  | 0.13 | 0.003
41 | CC(C)CN(NC(=O)c1cc2cc(OCc3ccccc3)ccc2[nH]1)c1nc(C#N)ncc1Br |  | 4.65 | 0.103
42 | CC(C)CN(NC(=O)c1cc2ccccc2[nH]1)c1nc(C#N)ncc1Br |  | 0.641 | 0.015
43 | CC(C)CN(NC(=O)c1cccc(-c2ccccc2)c1)c1nc(C#N)ncc1Br |  | 0.037 | 0.001
44 | CC(C)CN(NC(=O)c1ncoc1-c1ccccc1)c1nc(C#N)ncc1Br |  | 0.094 | 0.014
45 | CC(C)CN(NC(=O)c1onc2ccccc12)c1nc(C#N)ncc1Br |  | > 10 | 0.604
46 | Cc1nc(-c2ccccc2)sc1C(=O)NN(CC(C)C)c1nc(C#N)ncc1Br |  | 0.999 | 0.406
47 | Cc1nc(-c2ccc3c(c2)CCO3)sc1C(=O)NN(CC(C)C)c1nc(C#N)ncc1Cl |  | 0.95 | 0.003

The remaining lines, values ahead:

Row | IC50 (Plasmodium falciparum) [µM] | IC50 [1] [µM] | IC50 [2] [µM] | Compound
48 |  | 3.57 | 0.196 | CC(C)CN(NC(=O)OC(C)(C)C)c1nccc(C#N)n1
49 |  | 0.026 | 0.002 | CC(C)CN(NC(=O)OC(C)(C)C)c1nc(C#N)ncc1[N+](=O)[O-]
50 |  | 0.86 | 0.257 | CC(C)(C)OC(=O)NN(CCC1CCCCC1)c1nc(C#N)ncc1Br
51 |  | 0.085 | 0.008 | CC(C)(C)OC(=O)NN(CC1CCOCC1)c1nc(C#N)ncc1Br
52 |  | 0.073 | 0.002 | Cc1c(C(=O)NN(CC(C)C)c2nc(C#N)ncc2Br)oc2cccnc12
53 |  | 0.01 | 0.001 | CC(C)(C)OC(=O)NN(CC1CCCC1)c1nc(C#N)ncc1Br
54 |  | 0.504 | 0.064 | CC(C)(C)OC(=O)NN(CCC1CCCC1)c1nc(C#N)ncc1Br
55 |  | 0.092 | 0.003 | CC(C)CN(NC(=O)OC(C)(C)C)c1nc(C#N)ncc1Br
56 |  | 0.06 | 0.018 | CC(C)CN(NC(=O)C(C)(C)c1ccccc1)c1nc(C#N)ncc1Br
57 |  | 0.069 | 0.0007 | CC(C)CN(NC(=O)c1ccc2occc2c1)c1nc(C#N)ncc1Br
58 |  | 1.15 | 0.04 | Cc1cnc(C#N)nc1N(CC(C)C)NC(=O)OC(C)(C)C
59 |  | 0.154 | 0.001 | CC(C)CN(NC(=O)c1ccc2sccc2c1)c1nc(C#N)ncc1Br
60 |  | 0.87 | 0.06 | CC(C)CN(NC(=O)OC(C)(C)C)c1ccnc(C#N)n1
61 |  | 0.034 | 0.007 | CC(C)CN(NC(=O)C(N)c1ccccc1)c1nc(C#N)ncc1Br (stereo not drawn)
62 |  | 0.311 | 0.012 | CC(C)(C)OC(=O)NN(CCC1C=CCC1)c1nc(C#N)ncc1Br (stereo not drawn)
63 |  | 0.035 | 0.002 | CC(C)(C)OC(=O)NN(CC1CC=CC1)c1nc(C#N)ncc1Br

Row | IC50 (Plasmodium falciparum) [µM] | IC50 [1] [µM] | IC50 [2] [µM] | Compound
64 |  | 5.24 | 0.902 | CC(C)N1CCC(N(NC(=O)OC(C)(C)C)c2nc(C#N)ncc2Br)CC1
65 |  | 0.021 | 0.001 | Cc1cc(C)c(CC(=O)NN(CC(C)C)c2nc(C#N)ncc2Br)c(C)c1
66 |  | 0.557 | 0.093 | CC(C)(C)OC(=O)NN(CCc1ccccc1)c1nc(C#N)ncc1Br
67 |  | 0.563 | 0.065 | CC(C)CN(NC(=O)c1cc2ccccc2o1)c1nc(C#N)ncc1Br
68 |  | 0.062 | 0.003 | CC(C)(C)OC(=O)NN(CC1CCC1)c1nc(C#N)ncc1Br
69 |  | 0.204 | 0.012 | COc1nc(C#N)nc(N(CC(C)C)NC(=O)OC(C)(C)C)n1
70 |  | 0.021 | 0.002 | CC(C)(C)OC(=O)NN(c1nc(C#N)ncc1Br)C1CC=CC1
71 |  | 0.135 | 0.026 | CC(C)(C)OC(=O)NN(c1nc(C#N)ncc1Br)C1CCN(C(=O)OC(C)(C)C)CC1
72 |  | 0.146 | 0.024 | CC(C)(C)OC(=O)NN(CC1CCCCC1)c1nc(C#N)ncc1Br
73 |  | 0.038 | 0.002 | CC(C)(C)OC(=O)NN(c1nc(C#N)ncc1Br)C1CCN(C(=O)OCc2ccccc2)CC1
74 |  | 0.041 | 0.002 | CC(C)(C)OC(=O)NN(CC1CC=CCC1)c1nc(C#N)ncc1Br (stereo not drawn)
75 |  | 0.407 | 0.058 | C[C@H]1CCC[C@H]1N(NC(=O)OC(C)(C)C)c1nc(C#N)ncc1Br (relative stereo)
76 |  | 0.067 | 0.007 | CC(=O)N[C@H]1CC[C@H](N(NC(=O)OC(C)(C)C)c2nc(C#N)ncc2Br)CC1
77 |  | 5.33 | 0.102 | CC(C)CN(NC(=O)OC(C)(C)C)c1nc(C#N)ncc1C#Cc1ccc(C(F)(F)F)cc1
78 |  | 0.112 | 0.014 | CC(C)(C)OC(=O)NN(CC1CCCO1)c1nc(C#N)ncc1Br (stereo not drawn)
